This passage reports EC50 and CC50 results from PMC8336461 (Chemical Science, 2021).

For data set [1], the system named is T. brucei brucei Lister 427 bloodstream-form parasites. Kind of data set: T. brucei cell viability assay. Type of data set: cell-based. Particulars: Trypanosoma brucei, 48 h, read-out: T. brucei EC50. An outline of the steps: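 Parasite EC50 reported as the mean ± standard error of 3 biological replicates. Each biological replicate's EC50 was calculated from technical triplicate data.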

Data set [2] in a line: Hep G2 cytotoxicity assay. The format is cell-based. As to conditions: human, Hep G2 cells.
For a further data set, the system named is T. brucei. Particulars: read-out: EC50 against T. brucei; cited from earlier work.
The test system of data set [3] is extracellular L. amazonensis. Particulars: read-out: EC50 against L. amazonensis; cited from earlier work.

As usually defined, the EC50 is the concentration needed to bring the measured effect to its halfway point. Usually CC50 stands for the concentration giving 50% cytotoxicity. Read a high CC50 as lower toxicity to the cells.

Turning to `COC(=O)c1[nH]c(C(=O)OC)c(-c2c[nH]c3ccc(Cl)cc23)c1-c1c[nH]c2ccc(Cl)cc12` [Compound 12, lynamicin D], in data set [1], the concentration for a half-maximal effect (EC50) worked out at 8.3 ± 1 µM. In data set [2], this molecule had a half-maximal cytotoxic concentration (CC50) at 72 h greater than 10 µM. Turning to `COC(=O)c1[nH]cc(-c2c[nH]c3ccc(Cl)cc23)c1-c1c[nH]c2ccc(Cl)cc12` [Compound 13, lynamicin A], the EC50 in data set [1] came out at 8.2 ± 0.45 µM. Further, in data set [2], the CC50 at 72 h is greater than 10 µM. With `CC1(C)OB(O)c2cc(NC(=O)c3ccc(F)cc3C(F)(F)F)ccc21` [acoziborole], the EC50 in the data set on T. brucei is 0.6 µM. On to `CCCCCCCCCCCCCCCCOP(=O)([O-])OCC[N+](C)(C)C` [miltefosine], for which the half-maximal effective concentration (EC50) in data set [3] was 1.2 µM.
